Laboratory results as given in article PMC6397583 (Proceedings of the National Academy of Sciences of the …, 2019).

System: E. coli MC1000
Assay: Transmission electron microscopy of peptide-treated bacteria
Assay type: cell-based, Escherichia coli
Conditions: 6 × 10^8 cfu E. coli MC1000, 200 µg/mL peptide, 2 h
Procedure, shortened: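 Bacteria (6 × 10^8 cfu) were exposed to each test peptide (α-defensin or its fragments) at 200 µg/mL for 2 h. They were then fixed and cut into 30-nm sections. Cell envelope and membrane phenotypes were examined by transmission electron microscopy.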

## CATRESLSGVCEISGRLY [HD-5_10–27]
  phenotype of peptide-treated bacteria (TEM): only minor damage in some bacteria while the majority remained unaffected

## LYRLCCR [HD-5_26–32]
  phenotype of peptide-treated bacteria (TEM): small vesicular structures inside the bacteria
